DENV2 CPE: protects cells from dengue virus 2 cytopathic effect | DENV2-infected cells, cytopathic effect rescue, plate reader | CPE inhibition, % at 9.99 µM | 1.7% of 350,000 active | AID 651640; in the data active means CPE inhibition above about 20%, passing the limit was not always enough; tested in BHK-21 cells;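 further: 0% = median of neutral control wells and 100% = median of positive control wells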
Statin myotox sup: protects C2C12 myotubes from simvastatin toxicity; ATP luminescence, 48 h; scaled: DMSO 0, geranylgeraniol control 100; rescue of ATP level, % at 7.49 µM; 0.78% of 330,000 active;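 active means mean ATP rescue above about 67%, or every replicate alone reaching that limit, limit read from the data, passing the limit was not always enough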;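 further: myotubes were challenged with 10 µM simvastatin during compound exposure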
Cneo AK release: Cryptococcus neoformans lysis via adenylate kinase release | C. neoformans lysis, adenylate kinase release luminescence, 4 h; normalised: neutral wells 0, clomiphene wells 100 | 0.2% of 360,000 active | lysis activity, % at 15 µM | AID 651654;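 active means mean lysis activity across replicates of at least 80%, whatever share of replicates individually reach that level; inactive means mean lysis activity below 80%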
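Material – Cryptococcus neoformans yeast cells · Quantity – 5 × 10^6 yeast cells/mL · Buffer or medium – YPD medium · Compound – single dose · Timing – 4 h static compound exposure, 37 °C, read 1 h post-reagent · Signal – adenylate kinase release luminescence · Read-out basis – lysis from increased AK signal · Benchmarks – Clomiphene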
Xi reactivation: reactivates the inactive X chromosome in mouse fibroblasts. AID 743238. XiGFP mouse fibroblasts, % GFP-positive cells imaging, 3 d; cells co-treated with 5-aza-dC sensitizer; scaled so ellipticine positive control = 100%. activation, % at 7.58 µM. 0.055% of 360,000 active;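 active means mean normalized replicate activation at least 10% and every replicate at or above 10%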;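 further: 0% = median of on-plate neutral control wells and 100% = ellipticine 6 µM median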
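System: SV40-immortalized XiGFP fibroblast cells, line 68-5-11 / Incubation: 3-day compound exposure, then 15 min fixation at room temperature / Compound: single concentration per compound, delivered by pin transfer / Buffer or medium: DMEM plus 5-aza-dC sensitizer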
Starred values were filed as active, the others as inactive; ? = inconclusive; / = no result shown; ! = not active in a repeat. In the library only some 2.1% were active in any assay of this set; here they are far more common.

SMILES	DENV2 CPE	Statin myotox sup	Cneo AK release	Xi reactivation
COc1ccc(CN(C)C[C@H]2Oc3ccc(NS(C)(=O)=O)cc3CC(=O)N([C@@H](C)CO)C[C@H]2C)cc1	-1	9	81*	-1
COc1ccc(C2=Nn3c(nnc3-c3ccccc3OC)SC2)cc1OCC1CC1	25*	-86	2	0
COc1ccc(S(=O)(=O)N(C)C[C@@H]2Oc3ccc(NC(=O)CCCCCC(=O)Nc4ccccc4N)cc3CC(=O)N([C@H](C)CO)C[C@H]2C)cc1	-7	2	2	0
C[C@@H]1CCCCO[C@@H](CN(C)Cc2ccc(Cl)c(Cl)c2)[C@@H](C)CN([C@H](C)CO)C(=O)c2cc(NS(=O)(=O)c3ccc(Cl)cc3)ccc2O1	79*	/	1	0
COc1cccc(-c2nnc(N(C)C(=O)C3CCOC3)s2)c1 (stereo not given)	/	97*	0	/
COc1cccc(C(=O)Nc2cc3c(cc2C(C)=O)OCCO3)c1	76*	/	1	0
CCn1cc(C(=O)NCc2cccc(F)c2)c(=O)c2cc(F)c(N3CCN(C(=O)c4ccco4)CC3)cc21	/	79*	-5	/
Cc1ccc(F)cc1S(=O)(=O)N[C@@H]1CCN(Cc2ccc(OC(C)C)cc2)C1	?	/	1	/
COCCOC(=O)N1C(=O)[C@@]2(c3cc(C#Cc4ccc(OC)cc4)ccc31)[C@H](C(=O)N1CCN(c3ncccn3)CC1)[C@H]1C(=O)O[C@H](c3ccccc3)[C@H](c3ccccc3)N1[C@@H]2c1ccccc1OCCO	5	/	2	/
C[C@@H]1CN([C@H](C)CO)C(=O)c2cccc(NC(=O)C3CC3)c2O[C@@H]1CN(C)S(=O)(=O)c1ccc(F)cc1	3	-27	-21	-1
Cc1cc2c3c(c1)C1(SCC(=O)N1c1ccc(F)cc1)C(=O)N3C(C)(C)CC2C (stereo not given)	/	110*	0	/
CCC(=O)N1CCCCN2[C@H](CO)[C@@H](c3ccc(C#Cc4cccnc4)cc3)[C@H]2C1	-7	4	-4	0
CN(Cc1ccccc1)c1ccc(C(CC(N)=O)NC(=O)Cc2ccc(Br)cc2)cc1[N+](=O)[O-] (stereo not given)	136*	-25	-2	-1
CNC[C@@H]1Oc2ccc(NS(=O)(=O)c3ccc(F)cc3)cc2C(=O)N([C@H](C)CO)C[C@@H]1C	53*	-7	0	-1
O=S(=O)(N/N=C\c1cccc(F)c1)c1ccccc1	7	3	1	0
COC(=O)CNC(=O)C1CCCN1C(=O)CNC(=O)OCc1ccccc1 (stereo not given)	1	/	/	0
Cc1ccc(C2CC2c2n[nH]c(=S)n2-c2ccc(C)cc2)cc1 (stereo not given)	-3	118*	17	/
Cc1ccc(S(=O)(=O)NCC[C@H]2CC[C@H](NC(=O)Nc3cccc(F)c3)[C@H](CO)O2)cc1	2	-3	-3	0
Cc1ccc(N(CC(=O)NC2CCCCC2C)S(=O)(=O)c2c(C)noc2C)cc1 (stereo not given)	19	-24	1	0
COc1ccc(COCC23N=C4SCc5ccccc5C(=O)N4[C@H](c4ccccc4O2)[C@H]3COC(=O)c2ccccc2)cc1	12	/	2	/
CCCN(C)C[C@@H]1Oc2ncc(C#CC3(O)CCCC3)cc2C(=O)N([C@H](C)CO)C[C@@H]1C	5	2	-3	0
CC[n+]1c(/C=C/C=C/N(C(C)=O)c2ccccc2)sc2cc(OC)ccc21	-3	/	/	52*
CCOC(=O)C1=C(C)N=C2SC(C)C(=O)N2C1c1ccc(C(=O)OC)cc1 (stereo not given)	/	91*	0	/
CCCNC(=O)N1C[C@@H]2[C@H](c3ccccc31)[C@@H](CO)N2Cc1ccc(OC)cc1	-9	-7	-1	0
Cc1oc(-c2ccc(Cl)cc2)nc1CS(=O)CC(=O)NC1CCCCC1 (stereo not given)	-5	22	0	0
SMILES	DENV2 CPE	Statin myotox sup	Cneo AK release	Xi reactivation
O=C1CCN(CCc2ccccc2)CCN1[C@H](COc1ccccc1)c1ccccc1	99*	-3	5	0
CC(C)NC(=O)Nc1ccc2c(c1)C(=O)N([C@@H](C)CO)C[C@@H](C)[C@@H](CN(C)C(=O)CCC(F)(F)F)OCCCC[C@H](C)O2	-4	/	-2	0
O=C(NCC[C@H]1CC[C@H](NS(=O)(=O)c2ccc(Oc3ccccc3)cc2)[C@@H](CO)O1)C1CC1	85*	20	-3	1
O=c1[nH]c(=S)[nH]c2c1C(c1ccc(Cl)c(Cl)c1)OC(CCc1ccccc1)C2 (stereo not given)	19	/	/	0
CCN(C[C@H]1[C@H](c2ccccc2)[C@H](CO)N1CC1CC1)C(=O)c1ccccn1	5	19	-5	0
c1ccc(COCCCn2cc(-c3ccccc3)nn2)cc1	46*	-12	1	0
O=C(COc1ncnc2ccccc12)c1ccc2c(c1)OCCO2	/	72*	/	/
C[C@H]1CN([C@@H](C)CO)C(=O)c2cc(C#Cc3cccnc3)cnc2O[C@H]1CN(C)Cc1ccncc1	0	-23	1	0
CCOc1ccc(-n2c(C)c(C(C)=O)c3cc(OCC(N)=O)ccc32)cc1	32*	/	/	0
OC[C@H]1[C@@H](c2ccc(C#CC3(O)CCCC3)cc2)[C@@H]2CN(Cc3ccccc3F)CCCCN12	41*	/	0	0
CN(C)C(=O)C[C@@H]1C=C[C@H](NC(=O)C2CCC2)[C@H](CO)O1	7	-13	-1	0
CS(=O)(=O)N1[C@@H](C#N)[C@H](c2ccc(C#CC3CC3)cc2)[C@@H]1CO	-9	9	0	0
C[C@@H]1CCCCO[C@H](CN(C)Cc2ccc3c(c2)OCO3)[C@H](C)CN([C@@H](C)CO)C(=O)c2cc(NC(=O)Cc3ccccc3)ccc2O1	-2	/	1	0
CC(NC(=O)Nc1ccccc1O)(C(F)(F)F)C(F)(F)F	/	91*	1	/
CC(C)C#Cc1cnc2c(c1)C(=O)N([C@H](C)CO)C[C@@H](C)[C@@H](CN(C)C(=O)Nc1ccc(F)cc1)O2	-10	-5	-3	-1
O=C(C[C@H]1C=C[C@H](NC(=O)Nc2cc(F)ccc2F)[C@@H](CO)O1)NCCCN1CCOCC1	10	-8	121*	0
COc1cccc(C(=O)N2CCOCC2)c1	33*	-2	/	0
CCN(C[C@H]1[C@@H](c2ccccc2)[C@H](CO)N1CC1CC1)C(=O)c1ccccn1	25*	-2	12	0
COC(=O)C1CCC(=S)N1C(=O)c1ccccc1 (stereo not given)	-3	2	4	0
O=C(NCc1ccccc1)C1=C[C@H](c2ccc3c(c2)OCO3)C[C@H](OCc2ccc(CO)cc2)O1	10	2	1	0
C[C@@H]1CN([C@H](C)CO)C(=O)c2cc(NS(=O)(=O)c3cn(C)cn3)ccc2O[C@@H](C)CCCCO[C@H]1CN(C)S(=O)(=O)c1cn(C)cn1	12	/	2	0

Screening results: PubChem BioAssay, Broad Institute
